These results are taken from ChEMBL document CHEMBL1134638, “Synthetic 2-aroylindole derivatives as a new class of potent tubulin-inhibitory, antimitotic agents” (J Med Chem, 2001).

Assay [1] addresses Tubulin beta chain (Bos taurus) (UniProt Q6B856).
The target is the same in assay [2]. This is another data set of the same source.
For assay [3], the target named is T1, Tubulin beta chain (Bos taurus, UniProt Q6B856). The assay can be described thus: Inhibition of tubulin polymerization. The class given is functional. Summed up: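 Bovine brain tubulin with MAPs, prepared by polymerization/depolymerization cycles (0.8 mg/mL), incubated with compound (4 µg/mL for screening, a concentration range for IC50). Run in PEM buffer pH 6.6 with 1 mM GTP at 37 °C for 1 h. Microtubules collected on 0.22 µm filters, stained with amido black, eluted, absorbance read at 600 nm.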

In assay [4] the test system is SK-OV-3. The assay can be described thus: In vitro inhibitory activity against SK-OV-3 cells using XTT proliferation assay. It is filed as functional, cell-based. The conditions noted are these: Homo sapiens. Summed up:
(§1)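 XTT proliferation assay measuring cellular metabolic activity after 48 h incubation with compound. Compounds dissolved in DMSO at 1 mg/mL stock. IC50 or estimates obtained by nonlinear regression. Each experiment at least in duplicate.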
A general note: Formazan colour is commonly taken as a measure of viable cells.

For assay [5], the system named is HeLa. Kind of assay: In vitro inhibitory activity against HeLa/KB cells using XTT proliferation assay. The class given is functional, cell-based. To be noted: Homo sapiens. A digest of the protocol: as §1
The subject of assay [6] is HeLa. The assay can be described thus: In vitro inhibitory activity against HeLa/KB cells using XTT proliferation assay. It is filed as functional, cell-based. The conditions noted are these: Homo sapiens. A digest of the protocol:
as §1

Assay [7] relates to SK-OV-3. The assay can be described thus: In vitro inhibitory activity against SK-OV-3 cells using XTT proliferation assay. It is filed as functional, cell-based. The conditions noted are these: Homo sapiens. A digest of the protocol: as §1
For the next assay, the target named is Tubulin (Bos taurus, UniProt Q6B856+Q862L2+Q862F3). The assay can be described thus: Inhibition of tubulin polymerization; No effect at a concentration up to 10 uM. It is filed as functional.
Assay [8] concerns the target Tubulin beta chain (Bos taurus) (UniProt Q6B856). The assay can be described thus: beta-Tubulin GTPase activity at 1 uM concentration. A digest of the protocol:
(§2)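 MAP-free purified bovine brain tubulin (1 mg/mL) in PEM pH 6.6 with 1 mM MgCl2, 100 µM [α-32P]GTP and 1 M monosodium glutamate. Compound added beforehand, final 1% DMSO. Incubated 1 h at 37 °C, stopped with 1% SDS. GDP/GTP separated by PEI-cellulose TLC in 0.35 M (NH4)2CO3 and quantified by phosphorimager as the GDP/GTP ratio.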

Assay [9] shares this target. The assay can be described thus: beta-Tubulin GTPase activity at 10 uM concentration. Summed up: as §2
Assay [10] concerns Mus musculus. Kind of assay: Drug relative deaths against MEXF 989 cells for a dose of 200 [mg/kg], schedule of d1-5,8-12 by peroral administration in mice. The class given is functional. A digest of the protocol: (§3)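 Outbred NMRI nude mice, 6-8 weeks old, sex matched to donor patient. s.c. fragments (~25 mg) implanted in both flanks. Randomised at 100-200 mm3, 6-12 tumors per group. Compound in DMSO diluted with PBS/0.05% Tween 80 to 10% final DMSO, given orally daily on days 1-5 and 8-12. Toxic deaths and body weight change recorded.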

Assay [11] deals with Mus musculus. The assay can be described thus: Growth delay until tumor doubling in days against MEXF 989 cells for a dose of 200 [mg/kg], schedule of d1-5,8-12 by peroral administration in mice. It is filed as functional. A digest of the protocol: (§4)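 NMRI outbred nude mice aged 6–8 weeks, sex matched to the donor patient. About 25 mg tumor fragments (MEXF 989 or RXF 944L) implanted s.c. in both flanks. Once tumors reached 100–200 mm3, animals were randomized (6–12 tumors/group). Dosing 100 or 200 mg/kg/day orally on days 1–5 and 8–12, in 10% DMSO/PBS with 0.05% Tween 80. Calipers twice weekly. Outputs: T/C from median tumor weights, growth delay to 200% volume, and body weight change.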

Assay [12] concerns Mus musculus. The assay can be described thus: Medium maximum body weight change in percentage against MEXF 989 cells for a dose of 200 [mg/kg], schedule of d1-5,8-12 by peroral administration in mice. The class given is functional. A digest of the protocol: as §4
For another assay, the system named is Tumor Cell line. Kind of assay: Mean cytotoxicity against a panel of human tumor cell lines. It is filed as functional. A digest of the protocol: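 Modified propidium iodide assay quantifying dead cells by DNA/RNA staining, run on a human tumor cell panel (breast, colon, stomach, lung, melanoma, ovary, renal, soft tissue lines). Growth inhibition expressed as % T/C; IC70 per line from concentration-viability plots. Mean IC70 is the geometric mean across lines; unreached values set to the lowest or highest concentration tested.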

Assay [13] has as its system Mus musculus. The assay can be described thus: Drug relative deaths against RXF 944LX cells for a dose of 100 [mg/kg], schedule of d1-5,8-12 by oral administration in mice. The class given is functional. A digest of the protocol:
as §3

In assay [14] the test system is U373 MG. Kind of assay: Cytotoxicity against U373 astrocytoma cells. It is filed as functional, cell-based, U-373MG ATCC. To be noted: Homo sapiens. A digest of the protocol: as §1
For assay [15], the system named is Mus musculus. Kind of assay: Medium maximum body weight change in percentage against RXF 944LX cells for a dose of 100 [mg/kg], schedule of d1-5,8-12 by oral administration in mice. The class given is functional. A digest of the protocol:
as §4

Assay [16] has as its system Mus musculus. The assay can be described thus: Medium maximum body weight change in percentage against MEXF 989 cells for a dose of 100 [mg/kg], schedule of d1-5,8-12 by oral administration in mice. The class given is functional. Summed up:
as §4

In assay [17] the test system is Mus musculus. Kind of assay: Growth delay until tumor doubling in days against MEXF 989 cells for a dose of 100 [mg/kg], schedule of d1-5,8-12 in mice by oral administration. It is filed as functional. Summed up:
as §4

For assay [18], the system named is Mus musculus. Kind of assay: Drug relative deaths against MEXF 989 cells for a dose of 100 [mg/kg], schedule of d1-5,8-12 by oral administration in mice. The class given is functional. Summed up: as §3
The subject of assay [19] is Mus musculus. The assay can be described thus: Growth delay until tumor doubling in days against RXF 944LX cells for a dose of 100 [mg/kg], schedule of d1-5,8-12 by oral administration in mice. It is filed as functional. Summed up:
as §4

The subject of assay [20] is Mus musculus. The assay can be described thus: Medium maximum body weight change in percentage against RXF 944LX cells for a dose of 200 [mg/kg], schedule of d1-5,8-12 by peroral administration in mice. The class given is functional. A digest of the protocol:
as §4

For assay [21], the system named is Mus musculus. The assay can be described thus: Drug relative deaths against RXF 944LX cells for a dose of 200 [mg/kg], schedule of d1-5,8-12 by peroral administration in mice. The class given is functional. Summed up:
as §3

Assay [22] deals with Mus musculus. The assay can be described thus: Optimum tumor weight of treated / control animals in % (deviation) for a dose of 100 [mg/kg], schedule of d1-5,8-12 by oral administration in mice. It is filed as functional. A digest of the protocol:
as §4

Assay [23] concerns U373 MG. The assay can be described thus: (§5) Cell cycle arrest activity against U373 astrocytoma cells. The conditions noted are these: Homo sapiens.
Assay [24] deals with U373 MG. The assay is described as §5. It is filed as functional, cell-based, U-373MG ATCC. To be noted: Homo sapiens. A digest of the protocol:
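U373 cells (5 × 10^6) exposed to compound for 24 h at 37 °C, trypsinised, washed in PBS, fixed in 80% methanol 30 min on ice. Stained with 20 µg/mL propidium iodide plus 1 mg/mL RNase A in PBS/0.1% saponin, 30 min at 37 °C. DNA content read by flow cytometry; G2/M fraction modelled. IC50 by nonlinear regression of dose-response.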

Assay [25] addresses T1, Tubulin beta chain. The assay can be described thus: Inhibition of tubulin polymerization. It is filed as functional.

In brackets after ≈: the same amount, converted by molar mass. Several values for one entry are separate records, joined by “and”; a condition that tells them apart may be missing. Identical values can stand only once. Where only a bound is given, the exact number is not on record here.

Broadly, the IC50 is the concentration needed to halve the response being measured. The low end stands for greater potency, the high end for weaker potency. The IC70 is the concentration at which the effect reaches the 70% level.

T1 sequence (Q6B856 whole entry): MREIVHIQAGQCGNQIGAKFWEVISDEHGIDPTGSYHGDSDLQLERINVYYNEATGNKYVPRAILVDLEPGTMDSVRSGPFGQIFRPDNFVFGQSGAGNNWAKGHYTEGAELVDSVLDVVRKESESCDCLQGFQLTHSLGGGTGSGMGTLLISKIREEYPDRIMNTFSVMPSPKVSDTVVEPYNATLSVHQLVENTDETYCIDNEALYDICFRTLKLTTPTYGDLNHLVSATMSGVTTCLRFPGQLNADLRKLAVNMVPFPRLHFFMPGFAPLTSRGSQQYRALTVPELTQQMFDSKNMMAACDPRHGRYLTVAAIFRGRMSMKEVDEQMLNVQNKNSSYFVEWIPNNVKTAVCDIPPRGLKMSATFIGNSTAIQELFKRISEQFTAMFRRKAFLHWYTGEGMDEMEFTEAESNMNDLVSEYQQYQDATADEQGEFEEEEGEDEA
Chain of Tubulin beta chain (Bos taurus) (Q6B856 whole entry): as above

On to `CC[C@]1(O)C[C@H]2CN(CCc3c([nH]c4ccccc34)[C@@](C(=O)OC)(c3cc4c(cc3OC)N(C=O)[C@H]3[C@@](O)(C(=O)OC)[C@H](OC(C)=O)[C@]5(CC)C=CCN6CC[C@]43[C@@H]65)C2)C1`, for which the GTPase Activity in [1] is 0.09; in assay [2] it was 5.3.
Consider `COc1ccc2[nH]c(C(=O)c3cccc(SC(F)(F)F)c3)cc2c1`, for which the results for the IC50 against Tubulin beta chain [3], with SK-OV-3 [4] and in the assay on HeLa [5] were over 10000 nM, 630 nM and 880 nM, respectively.
Regarding `COc1ccc2[nH]c(C(=O)c3cccc(SC(F)F)c3)cc2c1`, the half-maximal inhibitory concentration (IC50) was 2100 nM against Tubulin beta chain [3], 360 nM in the assay with SK-OV-3 [4] and 390 nM in the assay on HeLa [5].
With `COc1ccc(C(=O)c2cc3cc(OC)ccc3[nH]2)cc1`, the 50% inhibitory concentration (IC50) in the assay with HeLa [6] is 11400 nM; in the assay with SK-OV-3 [7], 11400 nM; on Tubulin it was “No effect”.
In the case of `COc1ccc2[nH]c(C(=O)c3c(F)cccc3F)cc2c1`, the IC50 is 6960 nM in the assay on HeLa [6], 8700 nM in the assay on SK-OV-3 [7] and “No effect” against Tubulin.
Regarding `COC(=O)Nc1nc2cc(C(=O)c3cccs3)ccc2[nH]1`, the GTPase Activity in assay [8] was 4.9; in assay [9], 9.
On to `COc1ccc2[nH]c(C(=O)c3ccccc3)cc2c1`, for which the IC50 in the assay on HeLa [6] stood at 68 nM; in the assay on U373 MG [14], 74 nM; with SK-OV-3 [7], 680 nM; in the assay on U373 MG [23], 62.7 nM. Further, the Activity in the assay with Mus musculus [10], in the assay on Mus musculus [13], with Mus musculus [18] and with Mus musculus [21] was 0% each time. For the same compound, the GD200 is 12.9 days with Mus musculus [11], 4.8 days in the assay on Mus musculus [17] and -0.4 days in the assay on Mus musculus [19]. Further, the BWC in the assay with Mus musculus [12] was 3%; with Mus musculus [15], 11%; with Mus musculus [16], 11%; with Mus musculus [20], 1%. In addition, the 70% effect level in the assay with Tumor Cell line (IC70) was put at 0.22 µg/mL (≈ 0.875 µM). Moreover, the “T/C (d)” value in the assay on Mus musculus [22] was 34% and 100%.
For the compound `COc1cccc(C(=O)c2cc3cc(OC)ccc3[nH]2)c1`, the half-inhibitory concentration (IC50) in the assay with HeLa [6] worked out at 11 nM; in the assay with U373 MG [24] it was 10.7 nM; in the assay with U373 MG [14], 28 nM; with SK-OV-3 [7], 11 nM; against Tubulin beta chain [25], 530 nM. It took 0.27 µg/mL (≈ 0.96 µM) to reach the 70% level in the assay with Tumor Cell line (IC70).
As for `CC(=O)O[C@H]1C(=O)[C@@]2(C)[C@H]([C@H](OC(=O)c3ccccc3)[C@]3(O)C[C@H](OC(=O)[C@H](O)[C@@H](NC(=O)c4ccccc4)c4ccccc4)C(C)=C1C3(C)C)[C@]1(OC(C)=O)CO[C@@H]1C[C@@H]2O`, the figures for the GTPase Activity in assay [1] and in [2] were 1.4 and 3.3, respectively.
For `COc1ccc2[nH]c(C(=O)c3cc(OC)c(OC)c(OC)c3)cc2c1`, the 50% inhibitory concentration (IC50) in the assay with HeLa [6] was determined as 29 nM; in the assay with U373 MG [24] it was 36.1 nM; with U373 MG [14], 73 nM; in the assay on SK-OV-3 [7], 58 nM; against Tubulin beta chain [25], 990 nM. Moreover, the 70% effect level in the assay on Tumor Cell line (IC70) was put at 0.17 µg/mL (≈ 0.498 µM).
